{"data": "Experimental data pooled from the literature", "cell line": "T47D", "effect on": "cell growth or viability", "note": "Lines come from different studies, so protocols differ."}
{"Structure (SMILES)": "Cc1c(Cl)c(=O)oc2cc(OCCCCSC#N)ccc12", "method": "SRB", "measurement": "GI50", "value": "24 µM"}
{"Structure (SMILES)": "C=C[C@]1(C)C=C2CC[C@H]3C(C)(C)CCC[C@]3(C)[C@H]2CC1", "method": "MTT", "time": "75 h", "measurement": "IC50", "value": "159 µM"}
{"Structure (SMILES)": "COC(=O)c1cc(C(C)=NNc2nc(-c3ccc4c(c3)OCCCO4)cs2)ccc1O", "method": "MTT", "time": "96 h", "measurement": "IC50", "value": "21.2 µM"}
{"Structure (SMILES)": "C[C@H](Nc1ccc2c(c1)OCCn1cc(N3C(=O)OC[C@H]3C(F)F)nc1-2)C(N)=O", "method": "ATP luminescence", "time": "5 days", "measurement": "EC50", "value": "0.0312 µM"}
{"Structure (SMILES)": "COC(=O)c1cc(C(C)=NNc2nc(-c3ccc(C)cc3)cs2)ccc1O", "method": "MTT", "time": "96 h", "measurement": "IC50", "value": "24.1 µM"}
{"Structure (SMILES)": "Cc1nc(NC(=O)N2CCC[C@H]2C(N)=O)sc1-c1ccnc(C(C)(C)C(F)(F)F)c1", "method": "ATP luminescence", "time": "5 days", "measurement": "EC50", "value": "0.444 µM"}
{"Structure (SMILES)": "CN(C)c1cccc2c(S(=O)(=O)NCCCCN=C=S)cccc12", "method": "MTT", "time": "24 h", "measurement": "IC50", "value": "21.1 µM"}
{"Structure (SMILES)": "N#CSCCCCOc1ccc2c(-c3ccccc3)cc(=O)oc2c1", "method": "SRB", "measurement": "GI50", "value": "34 µM"}
{"Structure (SMILES)": "CS(=O)(=O)NCCCCN=C=S", "method": "MTT", "time": "24 h", "measurement": "IC50", "value": "26.9 µM"}
{"Structure (SMILES)": "COc1cccc2c1C(=O)c1c(O)c3c(c(O)c1C2=O)C[C@@](O)(C(=O)CO)C[C@@H]3O[C@H]1C[C@H](N)[C@H](O)[C@H](C)O1", "method": "MTT", "time": "24 h", "measurement": "IC50", "value": "75.9 µM"}
{"Structure (SMILES)": "COc1cccc2c1C(=O)c1c(O)c3c(c(O)c1C2=O)C[C@@](O)(C(=O)CO)C[C@@H]3O[C@H]1C[C@H](N)[C@H](O)[C@H](C)O1", "method": "MTT", "time": "75 h", "measurement": "IC50", "value": "0.27 µM"}
